In paper PMC11701428 (RSC Advances, 2025):

Experiments:
HepG2 cells [1] = assay: MTT cytotoxicity assay against HepG2 cells; type: cell-based; conditions: read-out: IC50 ± SD HepG2, mean ± SD of three independent trials
Outline: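 HepG2 cells (NCI Cairo) grown in RPMI-1640 with L-glutamine, 10% FBS and 1% penicillin–streptomycin at 37 °C, 5% CO2. Plated in triplicate at 5 × 10^4 cells; next day treated at 0.01, 0.1, 1, 10 and 100 μM. Viability measured by MTT relative to control, IC50 computed. Mean ± SD of three independent trials.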

HepG2 cells [2] = assay: Cell cycle analysis by flow cytometry in HepG2 cells; type: cell-based; conditions: HepG2, treated at IC50 for 48 h
Outline: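 Flow cytometric cell-phase distribution of HepG2 cells. Cells were left untreated or given test compound at its IC50 for 48 h. Data are mean ± SD of three independent runs.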

[3] = tested on: apoptosis-related genes (P53, Bax, caspases 3, 8, 9, BCL-2) in HepG2 cells; assay: RT-PCR gene expression of apoptosis-related genes in HepG2 cells; type: cell-based; conditions: HepG2, IC50, 48 h, normalized to β-actin
HepG2 cells [4] = assay: Annexin V/PI staining flow cytometry; type: cell-based; conditions: HepG2, treated at IC50 for 48 h
EGFR = EGFR (Homo sapiens, UniProt P00533); assay: EGFR-TK enzyme inhibition; type: biochemical; conditions: for percentage of inhibition of EGFR: concentration not given
EGFR, sequence (P00533 25-1210): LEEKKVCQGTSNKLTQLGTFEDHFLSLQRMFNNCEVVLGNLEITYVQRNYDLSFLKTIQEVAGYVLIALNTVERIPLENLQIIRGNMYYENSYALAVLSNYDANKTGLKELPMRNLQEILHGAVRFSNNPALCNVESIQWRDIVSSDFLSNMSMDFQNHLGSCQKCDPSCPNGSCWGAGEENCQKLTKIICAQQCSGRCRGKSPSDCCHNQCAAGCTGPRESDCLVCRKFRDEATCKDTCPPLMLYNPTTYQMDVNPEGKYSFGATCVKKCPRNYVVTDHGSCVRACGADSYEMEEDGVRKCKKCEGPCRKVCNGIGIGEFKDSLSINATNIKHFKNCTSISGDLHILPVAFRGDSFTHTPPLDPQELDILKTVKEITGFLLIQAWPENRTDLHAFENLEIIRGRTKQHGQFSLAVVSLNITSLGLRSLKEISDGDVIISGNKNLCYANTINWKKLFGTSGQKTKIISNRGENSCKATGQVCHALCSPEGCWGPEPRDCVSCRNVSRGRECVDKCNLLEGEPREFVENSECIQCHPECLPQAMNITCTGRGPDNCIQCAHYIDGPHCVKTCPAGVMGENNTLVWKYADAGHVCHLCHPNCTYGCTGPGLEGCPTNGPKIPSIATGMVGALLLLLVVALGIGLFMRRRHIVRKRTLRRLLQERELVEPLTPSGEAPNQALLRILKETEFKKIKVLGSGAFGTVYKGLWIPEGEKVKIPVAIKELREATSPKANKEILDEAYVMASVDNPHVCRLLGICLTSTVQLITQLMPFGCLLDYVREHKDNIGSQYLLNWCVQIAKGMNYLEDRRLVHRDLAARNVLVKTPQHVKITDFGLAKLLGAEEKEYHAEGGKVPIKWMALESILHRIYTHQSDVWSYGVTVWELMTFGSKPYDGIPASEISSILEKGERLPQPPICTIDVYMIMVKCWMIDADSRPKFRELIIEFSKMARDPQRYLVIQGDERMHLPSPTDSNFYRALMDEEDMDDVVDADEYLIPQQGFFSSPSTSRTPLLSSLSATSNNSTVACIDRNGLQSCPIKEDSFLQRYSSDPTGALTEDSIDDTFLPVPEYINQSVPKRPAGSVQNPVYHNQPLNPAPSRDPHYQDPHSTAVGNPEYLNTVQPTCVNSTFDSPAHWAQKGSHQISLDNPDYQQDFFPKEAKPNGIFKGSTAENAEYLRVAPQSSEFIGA

PARP-1 = PARP-1 (Homo sapiens, UniProt P09874); assay: PARP-1 enzyme inhibition; type: biochemical; conditions: for percentage of inhibition of PARP-1: concentration not given
PARP-1, sequence (P09874 whole entry): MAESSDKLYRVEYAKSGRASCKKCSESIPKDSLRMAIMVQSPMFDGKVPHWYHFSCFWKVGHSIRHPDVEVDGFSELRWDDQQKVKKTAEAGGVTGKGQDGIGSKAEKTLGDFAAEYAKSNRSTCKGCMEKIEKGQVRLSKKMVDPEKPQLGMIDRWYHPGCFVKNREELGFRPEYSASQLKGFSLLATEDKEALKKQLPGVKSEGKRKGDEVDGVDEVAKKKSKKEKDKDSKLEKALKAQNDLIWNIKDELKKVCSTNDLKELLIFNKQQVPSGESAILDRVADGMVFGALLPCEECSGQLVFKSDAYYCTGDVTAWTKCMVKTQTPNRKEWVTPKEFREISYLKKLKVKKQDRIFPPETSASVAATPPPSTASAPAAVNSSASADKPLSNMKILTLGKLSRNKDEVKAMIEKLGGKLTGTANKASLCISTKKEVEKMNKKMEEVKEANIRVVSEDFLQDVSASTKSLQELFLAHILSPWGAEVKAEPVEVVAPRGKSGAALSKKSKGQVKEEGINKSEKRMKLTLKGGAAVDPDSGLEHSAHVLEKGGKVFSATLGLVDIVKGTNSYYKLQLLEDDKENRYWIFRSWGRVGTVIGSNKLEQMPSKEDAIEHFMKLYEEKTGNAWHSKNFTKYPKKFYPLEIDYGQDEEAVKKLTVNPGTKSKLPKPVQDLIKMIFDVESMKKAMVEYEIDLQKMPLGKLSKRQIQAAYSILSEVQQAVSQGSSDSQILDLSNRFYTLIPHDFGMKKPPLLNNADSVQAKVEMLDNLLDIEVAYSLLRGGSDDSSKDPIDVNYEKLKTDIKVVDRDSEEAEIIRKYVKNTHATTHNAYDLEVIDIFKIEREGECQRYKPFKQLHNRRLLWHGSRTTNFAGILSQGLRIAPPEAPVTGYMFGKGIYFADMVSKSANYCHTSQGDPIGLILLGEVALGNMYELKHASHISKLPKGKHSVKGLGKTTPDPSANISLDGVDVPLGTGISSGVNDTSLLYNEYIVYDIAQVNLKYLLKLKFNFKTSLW

Compound | IC50 (HepG2 cells [1]) [nM] | IC50 (EGFR) [nM] | percentage of inhibition of EGFR (EGFR) [%] | IC50 (PARP-1) [nM] | percentage of inhibition of PARP-1 (PARP-1) [%] | also measured
Cc1c(C(=O)/C=C/c2cc3ccccc3s2)nnn1-c1c(Cl)cc(Cl)cc1Cl [1b, (E)-3-(Benzo[b]thiophen-2-yl)-1-(5-methyl-1-(2,4,6-trichlorophenyl)-1H-1,2,3-triazol-4-yl)prop-2-en-1-one] | 8500 ± 400 | – | – | – | – | –
Cc1c(C(=O)[C@H]2[C@H](c3cc4ccccc4o3)C3CCCN3[C@]23C(=O)Nc2cc(Cl)ccc23)nnn1-c1c(Cl)cc(Cl)cc1Cl (stereo partly drawn) [4a, (1′S,2′S,3R)-1′-(Benzofuran-2-yl)-6-chloro-2′-(5-methyl-1-(2,4,6-trichlorophenyl)-1H-1,2,3-triazole-4-carbonyl)-1′,2′,5′,6′,7′,7a′-hexahydrospiro[indoline-3,3′-pyrrolizin]-2-one] | – | 74.6 ± 1.8 | 94.1 | 2.01 ± 0.1 | 95.2 | cell population in S-phase (HepG2 cells [2]; control 30%): 33%; cell population in G2/M-phase (HepG2 cells [2]; control 34%): 42%; Bax gene expression fold change ([3]; 2^−ΔΔCT): 4.6 fold; P53 gene expression fold change ([3]; 2^−ΔΔCT): 9.3 fold; caspase 3 gene expression fold change ([3]; 2^−ΔΔCT): 5.6 fold; caspase 8 gene expression fold change ([3]; 2^−ΔΔCT): 3.5 fold; caspase 9 gene expression fold change ([3]; 2^−ΔΔCT): 8.6 fold; BCL-2 gene expression (fold, decrease) ([3]; anti-apoptotic gene, decreased): 0.37 fold; early apoptosis cell population (HepG2 cells [4]): 12.1%; induction of apoptosis versus untreated control (HepG2 cells [4]): 6.62 fold; late apoptosis cell population (HepG2 cells [4]): 0.95%; cells in necrosis (HepG2 cells [4]; untreated 0.61%): 0.58%; cell population in total apoptosis (HepG2 cells [4]; untreated 1.97%): 13.05%
Cc1c(C(=O)[C@H]2[C@H](c3cc4ccccc4s3)C3CCCN3[C@]23C(=O)Nc2cc(Cl)ccc23)nnn1-c1c(Cl)cc(Cl)cc1Cl (stereo partly drawn) [4b, (1′S,2′S,3R)-1′-(Benzo[b]thiophen-2-yl)-6-chloro-2′-(5-methyl-1-(2,4,6-trichlorophenyl)-1H-1,2,3-triazole-4-carbonyl)-1′,2′,5′,6′,7′,7a′-hexahydrospiro[indoline-3,3′-pyrrolizin]-2-one] | – | 85.3 ± 2.9 | 90.1 | 3.6 ± 0.3 | 81.2 | –
Cc1c(C(=O)[C@H]2[C@H](c3cc4ccccc4s3)C3CCCN3[C@]23C(=O)Nc2ccc(F)cc23)nnn1-c1c(Cl)cc(Cl)cc1Cl (stereo partly drawn) [4f, (1′S,2′S,3R)-1′-(Benzo[b]thiophen-2-yl)-5-fluoro-2′-(5-methyl-1-(2,4,6-trichlorophenyl)-1H-1,2,3-triazole-4-carbonyl)-1′,2′,5′,6′,7′,7a′-hexahydrospiro[indoline-3,3′-pyrrolizin]-2-one] | – | 116 ± 3.1 | 84.3 | 18.4 ± 1 | 86.6 | –
Cc1c(C(=O)[C@H]2[C@H](c3cc4ccccc4o3)C3CCCN3[C@]23C(=O)Nc2ccc(F)cc23)nnn1-c1c(Cl)cc(Cl)cc1Cl (stereo partly drawn) [4g, (1′S,2′S,3R)-1′-(Benzofuran-2-yl)-5-fluoro-2′-(5-methyl-1-(2,4,6-trichlorophenyl)-1H-1,2,3-triazole-4-carbonyl)-1′,2′,5′,6′,7′,7a′-hexahydrospiro[indoline-3,3′-pyrrolizin]-2-one] | 8900 ± 300 | – | – | – | – | –
